Laboratory results published in ChEMBL document CHEMBL1149859, “Proteasome inhibition by peptide-semicarbazones” (Bioorg Med Chem, 2008).
Calls of active or inactive are those of the source. The rule behind the calls is not given here.

Test system: not listed separately
Assay: Inhibition of human 20S proteasome by fluorescence spectroscopy
Procedure, shortened: (§1)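 20S proteasome (1.3 µg) activated in 25 mM Hepes pH 7.5, 0.5 mM EDTA, 0.033% SDS for 10 min at room temperature. Added to compound in DMSO with 75 µM Suc-LLVY-AMC. AMC release followed 20 min at 30 °C (ex 360, em 465 nm) as RFU/min. IC50 from eight concentrations, triplicates on one day.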

SMILES	IC50 [nM]
O=C1CN(/N=C/[C@H](Cc2ccccc2)NC(=O)[C@H](Cc2c[nH]c3ccccc23)NC(=O)[C@H](Cc2c[nH]c3ccccc23)NC(=O)CCCCC2SCC3NC(=O)NC32)C(=O)N1 (stereo partly drawn)	100
NC(=O)N/N=C/[C@H](Cc1c[nH]c2ccccc12)NC(=O)[C@H](Cc1c[nH]c2ccccc12)NC(=O)[C@H](Cc1c[nH]c2ccccc12)NC(=O)OCc1ccccc1	100
NC(=O)N/N=C/[C@H](Cc1ccccc1)NC(=O)[C@H](Cc1c[nH]c2ccccc12)NC(=O)[C@H](Cc1c[nH]c2ccccc12)NC(=O)OCc1ccccc1	200
O=C1CN(/N=C/[C@H](Cc2ccccc2)NC(=O)[C@H](Cc2c[nH]c3ccccc23)NC(=O)[C@H](Cc2c[nH]c3ccccc23)NC(=O)CCc2ccc(O)cc2)C(=O)N1	100

Now from value to molecule:

IC50 [nM]	SMILES
400	O=C1CN(/N=C/[C@@H](Cc2ccccc2)NC(=O)[C@H](Cc2c[nH]c3ccccc23)NC(=O)[C@H](Cc2c[nH]c3ccccc23)NC(=O)OCc2ccccc2)C(=O)N1
1100	O=C1CN(/N=C/[C@H](Cc2c[nH]c3ccccc23)NC(=O)[C@H](Cc2c[nH]c3ccccc23)NC(=O)[C@H](Cc2c[nH]c3ccccc23)NC(=O)OCc2ccccc2)C(=O)N1
200	O=C1CN(/N=C/[C@H](Cc2ccccc2)NC(=O)[C@H](Cc2c[nH]c3ccccc23)NC(=O)[C@H](Cc2c[nH]c3ccccc23)NC(=O)OCc2ccccc2)C(=O)N1
1600	O=C1CN(/N=C/[C@H](Cc2ccccc2)NC(=O)[C@H](Cc2c[nH]c3ccccc23)NC(=O)[C@H](Cc2c[nH]c3ccccc23)NC(=O)OCc2ccncc2)C(=O)N1

Test system: A549
Assay: Inhibition of TNF-alpha-induced NF-kappaB transcriptional activation in human A549 cells by SEAP reporter gene assay
Assay type: functional, cell-based
Procedure, shortened: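 A549 cells stably transfected with a pNF-κB-SEAP reporter, seeded at 2 × 10^4/well and attached overnight. Preincubated 5 h with compound at 100, 30, 10, 3, 1, 0.3, 0.1 and 0 µM, then stimulated with 10 ng/ml TNF-α for 22 h. Supernatant SEAP read by chemiluminescence; viability checked in parallel with CellTiter-Blue.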

SMILES	EC50 [nM]	Activity
O=C1CN(/N=C/[C@H](Cc2ccccc2)NC(=O)[C@H](Cc2c[nH]c3ccccc23)NC(=O)[C@H](Cc2c[nH]c3ccccc23)NC(=O)CCCCC2SCC3NC(=O)NC32)C(=O)N1 (stereo partly drawn)	–	inactive
NC(=O)N/N=C/[C@H](Cc1c[nH]c2ccccc12)NC(=O)[C@H](Cc1c[nH]c2ccccc12)NC(=O)[C@H](Cc1c[nH]c2ccccc12)NC(=O)OCc1ccccc1	1800	–
NC(=O)N/N=C/[C@H](Cc1ccccc1)NC(=O)[C@H](Cc1c[nH]c2ccccc12)NC(=O)[C@H](Cc1c[nH]c2ccccc12)NC(=O)OCc1ccccc1	5800	–
O=C1CN(/N=C/[C@H](Cc2ccccc2)NC(=O)[C@H](Cc2c[nH]c3ccccc23)NC(=O)[C@H](Cc2c[nH]c3ccccc23)NC(=O)CCc2ccc(O)cc2)C(=O)N1	8700	–

Further lines, with some results ahead:

EC50 [nM]	SMILES	Activity
800	O=C1CN(/N=C/[C@@H](Cc2ccccc2)NC(=O)[C@H](Cc2c[nH]c3ccccc23)NC(=O)[C@H](Cc2c[nH]c3ccccc23)NC(=O)OCc2ccccc2)C(=O)N1	–
3000	O=C1CN(/N=C/[C@H](Cc2c[nH]c3ccccc23)NC(=O)[C@H](Cc2c[nH]c3ccccc23)NC(=O)[C@H](Cc2c[nH]c3ccccc23)NC(=O)OCc2ccccc2)C(=O)N1	–
400	O=C1CN(/N=C/[C@H](Cc2ccccc2)NC(=O)[C@H](Cc2c[nH]c3ccccc23)NC(=O)[C@H](Cc2c[nH]c3ccccc23)NC(=O)OCc2ccccc2)C(=O)N1	–
4900	O=C1CN(/N=C/[C@H](Cc2ccccc2)NC(=O)[C@H](Cc2c[nH]c3ccccc23)NC(=O)[C@H](Cc2c[nH]c3ccccc23)NC(=O)OCc2ccncc2)C(=O)N1	–

Test system: PBMC
Assay: Antiproliferative activity against human peripheral blood mononuclear cells after 48 hrs by ELISA
Assay type: cell-based
Procedure, shortened: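 Human PBMC isolated by density gradient, 100,000–200,000 cells/well in RPMI 1640 with 10% heat-inactivated FBS. Stimulated with 20 µg/ml PHA-L and exposed to compound at 0.4–50 µM for 48 h at 37 °C, 5% CO2. BrdU (10 µM) added for a further 4 h. Cells fixed and DNA denatured; incorporated BrdU detected with anti-BrdU-POD.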

SMILES	IC50 [nM]
O=C1CN(/N=C/[C@H](Cc2ccccc2)NC(=O)[C@H](Cc2c[nH]c3ccccc23)NC(=O)[C@H](Cc2c[nH]c3ccccc23)NC(=O)CCCCC2SCC3NC(=O)NC32)C(=O)N1 (stereo partly drawn)	29000
NC(=O)N/N=C/[C@H](Cc1c[nH]c2ccccc12)NC(=O)[C@H](Cc1c[nH]c2ccccc12)NC(=O)[C@H](Cc1c[nH]c2ccccc12)NC(=O)OCc1ccccc1	1400
O=C1CN(/N=C/[C@H](Cc2ccccc2)NC(=O)[C@H](Cc2c[nH]c3ccccc23)NC(=O)[C@H](Cc2c[nH]c3ccccc23)NC(=O)OCc2ccccc2)C(=O)N1	700

Test system: not listed separately
Assay: Inhibition of peptidylglutamyl peptide hydrolyzing site of human 20S proteasome
Procedure, shortened: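 Peptidylglutamyl-peptide hydrolysing activity of SDS-activated 20S proteasome (1.3 µg; 25 mM Hepes pH 7.5, 0.5 mM EDTA, 0.033% SDS, 10 min preincubation at room temperature). Substrate was 75 µM Z-LLE-βNA with compound in DMSO. Fluorescence followed 20 min at 30 °C as RFU/min. IC50 from eight concentrations, triplicates on one day.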

IC50 [nM]	SMILES
3700	NC(=O)N/N=C/[C@H](Cc1c[nH]c2ccccc12)NC(=O)[C@H](Cc1c[nH]c2ccccc12)NC(=O)[C@H](Cc1c[nH]c2ccccc12)NC(=O)OCc1ccccc1
1200	O=C1CN(/N=C/[C@H](Cc2ccccc2)NC(=O)[C@H](Cc2c[nH]c3ccccc23)NC(=O)[C@H](Cc2c[nH]c3ccccc23)NC(=O)OCc2ccccc2)C(=O)N1

Test system: not listed separately
Assay: Inhibition of chymotrypsin-like site of human 20S proteasome
Procedure, shortened: as §1

IC50 [nM]	SMILES
100	NC(=O)N/N=C/[C@H](Cc1c[nH]c2ccccc12)NC(=O)[C@H](Cc1c[nH]c2ccccc12)NC(=O)[C@H](Cc1c[nH]c2ccccc12)NC(=O)OCc1ccccc1
200	O=C1CN(/N=C/[C@H](Cc2ccccc2)NC(=O)[C@H](Cc2c[nH]c3ccccc23)NC(=O)[C@H](Cc2c[nH]c3ccccc23)NC(=O)OCc2ccccc2)C(=O)N1
